Active and inactive are the calls of the source.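 Rule for the calls: active = viability at or below 30% in both replicate assays; inconclusive = viability at or below 30% in just one of the two assays; inactive = the rest.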

The assay is described as follows: HUVEC growth inhibition – cell-based, human, primary screen (AID 575).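 Note: 100% = median of untreated cell wells with 0.1% DMSO on each plate.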 The note with it: HUVEC proliferation, CellTiter-Glo luminescence, 72 h; at 10 µM; hits give low values. A digest of the protocol: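 Test system: primary human umbilical vein endothelial cells; medium: endothelial basal medium with 2% FBS plus growth supplements; dosing: 10 µM compound only; times: 72 h treatment at 37 °C; signal: CTG luminescence; read-out: % viability relative to median vehicle-well signal on each plate; control set: vehicle and MePR control wells; plate: 384-well, collagen-coated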
With `CC1(C)CC(=O)C2=C(C1)N(Cc1ccco1)C(=O)C2(NC(=O)C1CCCCC1)C(F)(F)F` (configuration not stated), the viability is 88% (inactive).

Consider `C=CCn1c(=S)[nH]c2nc3c(cc2c1=O)COC(C)(C)C3`, for which the viability is 90% (inactive).

For `CC(=O)Nc1ccc(S(=O)(=O)N(CC(=O)O)Cc2ccccc2)cc1`, the viability was 93.7% (inactive). As to `Cc1cccc2cc(C#N)c(SCCN3CCCCC3)nc12`, the viability was 61.8% (inactive). To `CSc1nnc(-c2cnccn2)n1C` belongs 107% (inactive).

Regarding `COc1ccccc1NC1=NC2(CCCC2)N=C(N)N1`, the viability was 91.3% (inactive). With `CC(C)C(c1nnnn1C1CCCC1)N1CCCc2ccccc21` (configuration not stated), the viability is 80.3% (inactive). Next, `COc1cc(NC(=O)c2cc(-n3cnnc3)ccc2Cl)cc(OC)c1`: 93.6% (inactive); `Cc1ccc(OCc2nnc(SCC(=O)N3CCOCC3)n2C)cc1`: 102% (inactive); `CCc1nc(C)ccc1OCC(=O)O`: 102% (inactive).

Regarding `CCCOc1ccc(N2C(=O)CC(NCCCN3CCC(C(N)=O)CC3)C2=O)cc1` (configuration not stated), the viability was 121% (inactive). Next, `CC1CCCCN1CCNS(=O)(=O)c1ccc2c(c1)oc(=O)n2C` (configuration not stated): 87% (inactive). Consider `COc1cccc(C(c2nnnn2Cc2ccccc2)N2CCN(C(=O)c3ccco3)CC2)c1OC` (configuration not stated), for which the viability was 77.5% (inactive). Next, `COc1ccc(S(=O)(=O)N2CCC(C(=O)NCc3ccco3)CC2)cc1`: 93.8% (inactive); `CSC1CCCCC1(O)CSc1nc2c(cc1C#N)CCCC2` (configuration not stated): 75.4% (inactive); `CCSc1nnc(NC(=O)c2cc(C)oc2C)s1`: 85% (inactive). Next, `COC(=O)c1ccc(CN(c2ccccc2OC)S(=O)(=O)c2cccs2)o1`: 98.8% (inactive).

For the origin of these results see PubChem BioAssay.
